Results of several laboratories.
Lines come from different studies, so protocols differ.
Target: Focal adhesion kinase 1 (PTK2, Homo sapiens, UniProt Q05397)

| Structure (SMILES) | observed | method | tested at | remaining binding |
| --- | --- | --- | --- | --- |
| CCOCCn1cc(C(=O)Nc2ccc(-n3nc(-c4cccnc4)cc3C(F)(F)F)cn2)ccc1=O | cell-free assay | competition with immobilised ligand | 1 µM | 100% |
| O=C(c1ccc(Nc2nccc(-c3cc4ccccc4s3)n2)cc1)N1CCC(N2CCCC2)CC1 | binding | competition with immobilised ligand | 1 µM | 81% |
| CCN1CCN(Cc2ccc(C(=O)Nc3ccc(C)c(Oc4ccc5c(c4)CC(=O)N5)c3)cc2C(F)(F)F)CC1 | binding | competition with immobilised ligand | 1 µM | 77% |
| O=C(NCc1ncc(C(F)(F)F)cc1Cl)c1ccc2c(c1)C1(CCS(=O)(=O)CC1)[C@@H](C1CC1)N2S(=O)(=O)c1ccc(F)cc1 | cell-free assay | competition with immobilised ligand | 1 µM | 95% |
| CN(C)c1nccc(-c2cnn3ncccc23)n1 | binding | – | 1 µM | 79% |
| C=CC(=O)N1CCC(C(=O)NCC(=O)N2CCN(c3nc(-c4cnc(N)nc4C(F)F)nc(N4CCOCC4)n3)CC2)CC1 | binding | competition with immobilised ligand | 1 µM | 100% |
| c1cncc(-c2cccc(Nc3nccc(NC4CCCCC4)n3)c2)c1 | binding | competition with immobilised ligand | 10 µM | 67% |
| N[C@H]1CCN(c2nccc(-c3cnn4ncccc34)n2)C1 | binding | – | 1 µM | 100% |
| O=C(NCC1CCOCC1)c1n[nH]cc1NC(=O)c1c(F)cccc1F | binding | competition with immobilised ligand | 1 µM | 100% |
| O=C1CCc2cc(Nc3cc(OC4CCOCC4)c([N+](=O)[O-])cc3Cl)ccc2N1 | cell-free assay | competition with immobilised ligand | 1 µM | 100% |
| O=C(NCCCN1CCOCC1)c1ccc(Nc2ncc(Cl)c(-c3ccc(Cl)s3)n2)cc1 | binding | competition with immobilised ligand | 1 µM | 8.1% |
| O=C(N[C@H]1CCCCC/C=C\C2C[C@@]2(C(=O)O)NC(=O)[C@@H]2C[C@@H](Oc3ccncc3)CN2C1=O)OC1CCCC1 (some centres unmarked) | binding | competition with immobilised ligand | 1 µM | 97% |
| CN(C)c1ncc(F)c(-c2cnn3ncccc23)n1 | binding | – | 1 µM | 100% |
| Nc1ncc2c(n1)-c1c([nH]c3ccc(C#CC4CC4)cc13)CCCC2 | binding | competition with immobilised ligand | 1 µM | 91% |
| COc1cc(-c2cn(C3CCc4ccccc4N(CC(F)(F)F)C3=O)nn2)ccc1-n1ccc(C)n1 (centres unmarked) | cell-free assay | competition with immobilised ligand | 1 µM | 100% |
| CNC(=O)[C@@H]1CC[C@@H](n2c(-c3ccc4cnccc4c3)nc3ccc(C(=O)NCc4cccc(C(N)=O)c4)cc32)C1 | binding | competition with immobilised ligand | 1 µM | 92% |
| CN(CCCC(F)(F)F)c1nccc(-c2cnn3ncccc23)n1 | binding | – | 1 µM | 100% |
| C[C@@H]1CN(c2ccc3ncc(-c4ccc5[nH]nc(C6CC6)c5c4)n3n2)C[C@H](C)O1 | binding | competition with immobilised ligand | 0.5 µM | 100% |
| CC(C)(C)c1ccc(-c2nc(CBr)nn2-c2cccc(O)c2)cc1 | cell-free assay | competition with immobilised ligand | 10 µM | 88% |
| CCS(=O)(=O)c1cc2cc(C[C@@](O)(CC(C)(C)c3ccc(F)cc3C(N)=O)C(F)(F)F)[nH]c2cn1 | cell-free assay | competition with immobilised ligand | 1 µM | 100% |
| O=C(NCCCN1CCOCC1)c1ccc(Nc2nccc(-c3cc4ccccc4s3)n2)cc1 | binding | competition with immobilised ligand | 1 µM | 100% |
| COc1cccc(CNC(=O)c2nc3scc(COCc4ccc(C(=O)O)cc4)c3c(=O)[nH]2)c1 | cell-free assay | competition with immobilised ligand | 1 µM | 100% |
| C[C@H]1CCN(c2nccc(-c3cnn4ncccc34)n2)C1 | binding | – | 1 µM | 100% |
